Laboratory results as given in ChEMBL document CHEMBL1125431, “2-substituted 3-(aminooxy)propanamines as inhibitors of ornithine decarboxylase: synthesis and biological activity” (J Med Chem, 1992).

Legend:
Ornithine decarboxylase = molecular target: T1, Ornithine decarboxylase (Rattus norvegicus, UniProt P09057); experiment: Inhibitory activity against Rat liver ornithine decarboxylase (ODC)
T1 sequence (P09057 whole entry): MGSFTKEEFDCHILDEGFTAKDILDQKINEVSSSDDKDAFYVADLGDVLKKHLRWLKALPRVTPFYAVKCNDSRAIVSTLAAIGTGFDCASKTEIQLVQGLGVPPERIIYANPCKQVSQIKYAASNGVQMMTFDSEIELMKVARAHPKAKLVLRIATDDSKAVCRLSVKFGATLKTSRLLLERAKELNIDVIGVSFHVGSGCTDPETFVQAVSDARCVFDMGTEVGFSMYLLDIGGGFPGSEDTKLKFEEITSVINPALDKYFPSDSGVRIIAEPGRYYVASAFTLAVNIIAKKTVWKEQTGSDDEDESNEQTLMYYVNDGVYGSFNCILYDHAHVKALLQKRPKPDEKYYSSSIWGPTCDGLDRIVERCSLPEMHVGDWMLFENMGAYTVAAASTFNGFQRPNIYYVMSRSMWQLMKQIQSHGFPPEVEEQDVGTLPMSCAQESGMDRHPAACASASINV
In short: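 Partially purified rat liver ODC. Reaction at 37 °C for up to 1 h in 100 mM Tris-HCl pH 7 with 4 mM EDTA, 4 mM DTT, 0.4 mM pyridoxal phosphate and 0.21 mM L-ornithine spiked with L-[1-¹⁴C]ornithine. Inhibitor, in 10 mM Tris pH 7, added with substrate. Released ¹⁴CO₂ trapped on alkali filter; acid stop; scintillation counting. IC50 by linear regression of log concentration versus % activity (95–5% range).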

T-24 [1] = experiment: Inhibitory activity against Human T24 bladder carcinoma cells; format: functional, cell-based
T-24 [2] = experiment: The compound was tested for anti proliferative activity against Human T24 bladder carcinoma cells; format: functional, cell-based

Question: How did the IC50 (Ornithine decarboxylase) turn out when `NCC(Cl)CON` (configuration not stated) was run?
Answer: Its IC50 is 0.093 µM.

Question: What about the IC50 (T-24 [1]) of the same compound?
Answer: The IC50 was 6.3 µM.

Question: For `CN(C)CC(O)CON` (configuration not stated), which IC50 (Ornithine decarboxylase) is on record?
Answer: Its IC50 is > 50 µM.

Question: What about the IC50 (T-24 [1]) of the same compound?
Answer: Its IC50 is > 36.6 µM.

Question: For `Cc1ncc(COP(=O)(O)O)c(/C=N/OCC(F)CN)c1O` (configuration not stated), which IC50 (Ornithine decarboxylase) is on record?
Answer: The IC50 was 5.2 µM.

Question: And the IC50 (T-24 [2])?
Answer: The IC50 was 0.6 µM.

Question: Which IC50 (Ornithine decarboxylase) does the source give for `C=CCNCC(O)CON` (configuration not stated) here?
Answer: Its IC50 is 21 µM.

Question: What about the IC50 (T-24 [2]) of the same compound?
Answer: Its IC50 is > 230 µM.

Question: With `NC[C@H](O)CON` as the compound, how does the IC50 (Ornithine decarboxylase) read?
Answer: The IC50 was 0.033 µM.

Question: And the IC50 (T-24 [1])?
Answer: The IC50 was 16.3 µM.

Question: `C#CCNCC(O)CON` (configuration not stated) was tested. Which IC50 (Ornithine decarboxylase) did it give?
Answer: The IC50 was 8.4 µM.

Question: What about the IC50 (T-24 [1]) of the same compound?
Answer: Its IC50 is > 230 µM.

Question: Which results are given for `CNCC(O)CON` (configuration not stated)?
Answer: IC50 (Ornithine decarboxylase): 1.9 µM; IC50 (T-24 [1]): > 33.3 µM

Question: Which IC50 (Ornithine decarboxylase) does the source give for `NCC(O)CON` (configuration not stated) here?
Answer: Its IC50 is 0.039 µM.

Question: And the IC50 (T-24 [1])?
Answer: Its IC50 is 24.4 µM.

Question: `NCC(F)CNN` (configuration not stated) was tested. Which IC50 (Ornithine decarboxylase) did it give?
Answer: Its IC50 is 3.3 µM.

Question: What about the IC50 (T-24 [1]) of the same compound?
Answer: The IC50 was 163 µM.

Question: How did the IC50 (Ornithine decarboxylase) turn out when `CC(C)NCC(O)CON` (configuration not stated) was run?
Answer: Its IC50 is 66 µM.

Question: And the IC50 (T-24 [2])?
Answer: The IC50 was > 45.2 µM.

Question: Which IC50 (Ornithine decarboxylase) does the source give for `Cc1ncc(COP(=O)(O)O)c(/C=N/OCC(O)CN)c1O` (configuration not stated) here?
Answer: The IC50 was 24 µM.

Question: And the IC50 (T-24 [2])?
Answer: The IC50 was > 112 µM.

Question: For `NCC(F)CON` (configuration not stated), which IC50 (Ornithine decarboxylase) is on record?
Answer: The IC50 was 0.014 µM.

Question: What about the IC50 (T-24 [1]) of the same compound?
Answer: The IC50 was 2.38 µM.

Question: Which results are given for `NCCCON`?
Answer: IC50 (Ornithine decarboxylase): 0.035 µM; IC50 (T-24 [1]): 8.34 µM

Question: Which results are given for `CS(=O)(=O)OC(CN)CON` (configuration not stated)?
Answer: IC50 (Ornithine decarboxylase): 1.1 µM; IC50 (T-24 [1]): 111 µM

Question: What does the source list for `NC[C@@H](O)CON`?
Answer: IC50 (Ornithine decarboxylase): 0.049 µM; IC50 (T-24 [1]): 20.5 µM

Question: For `NOCC(O)CON`, which IC50 (Ornithine decarboxylase) is on record?
Answer: The IC50 was 670 µM.

Question: And the IC50 (T-24 [1])?
Answer: Its IC50 is 181 µM.
